Assay outcomes as filed in PubChem BioAssay.
Lipid droplet: inhibitors of hepatocyte lipid droplet formation, primary screen, imaging, high-throughput imaging, BODIPY stain | inhibition, % at 6.5 µM | 240,000 tested, 0.4% active | AML12 mouse hepatocytes, oleate lipid droplets;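 active = lipid droplet intensity inhibited by at least 50%, with more than 500 cells counted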
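Assay system: AML12 hepatocytes (mouse); Probe or stimulus: oleic acid at 100 µM to induce lipid droplet formation; Dosing: compound at 6.5 µM only; Schedule: compound with oleate, overnight; Detection: fluorescence imaging, 20x objective, two fields per well; Measure: % inhibition of lipid droplet signal.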
HSF1 activator: HSF-1 activators, primary screen, NIH3T3-HGL cells, MG132 stress, luminescence, single point | NIH3T3-HGL HSF-1 luciferase reporter, 8 h; 100% = twice DMSO control signal | activation, % at 9 µM | 300,000 tested, 1.7% active;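 active = mean replicate activation of at least 50% with a set share of replicates each reaching 50%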
CHT PAM: CHT positive allosteric modulators, primary screen, cell-based, membrane potential dye, choline EC20; B-score at 10 µM; High affinity choline transporter 1 (Homo sapiens), Q9GZV3; 310,000 tested, 0.49% active; CHT-expressing cells; stronger effect = higher value; LV-AA mutant CHT in HEK293 cells; AID 488977, 2010;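 active = initial fluorescence not abnormally high and integrated response B-score, plate-corrected, over 3 SD above library mean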
Target sequence (Q9GZV3 whole entry, looked up): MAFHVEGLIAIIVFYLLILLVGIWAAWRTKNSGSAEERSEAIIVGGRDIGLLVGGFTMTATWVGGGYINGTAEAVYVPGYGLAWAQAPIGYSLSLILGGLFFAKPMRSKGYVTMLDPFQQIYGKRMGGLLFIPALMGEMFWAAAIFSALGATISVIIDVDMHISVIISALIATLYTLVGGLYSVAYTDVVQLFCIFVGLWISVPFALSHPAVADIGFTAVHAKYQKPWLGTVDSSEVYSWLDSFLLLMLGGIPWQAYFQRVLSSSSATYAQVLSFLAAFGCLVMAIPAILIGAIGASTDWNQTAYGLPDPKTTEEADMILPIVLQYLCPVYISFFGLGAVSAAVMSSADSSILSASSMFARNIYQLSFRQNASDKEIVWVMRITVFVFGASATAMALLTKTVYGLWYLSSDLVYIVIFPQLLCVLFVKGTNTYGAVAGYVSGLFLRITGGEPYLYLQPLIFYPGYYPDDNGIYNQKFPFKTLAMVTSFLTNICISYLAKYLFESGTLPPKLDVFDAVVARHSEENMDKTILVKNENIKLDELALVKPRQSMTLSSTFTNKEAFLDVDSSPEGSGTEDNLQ
PHOSPHO1 inh: PubChem AID 1565. inhibition, % at 13.3 µM. recombinant PHOSPHO1, absorbance phosphatase assay. 290,000 tested, 1.1% active. Phosphoethanolamine/phosphocholine phosphatase (Homo sapiens), Q8TCT1; in the data active = inhibition above about 60%
HSF1 inh: HSF1 inhibitors in luciferase reporter cells, primary screen, cell-based, NIH3T3, luminescence; AID 2098, 2009; NIH3T3-HGL HSE-luciferase, MG132-induced, luminescence 8 h; stronger effect = lower value; 300,000 tested, 0.77% active; activity change, negative = inhibition, % at 7.5 µM (by protocol);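 active = more than half of replicate wells show activity change below -50%, luminescence cut by over half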;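 also: luciferase reports HSF-1 transcriptional activity via heat shock element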
CHT inh: inhibitors of human choline transporter CHT | High affinity choline transporter 1 (Homo sapiens), Q9GZV3 | CHT-expressing cells, membrane potential dye, choline response; stronger effect = lower value | B-score at 10 µM | 310,000 tested, 0.86% active;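 active = B-score over 3 SD under the library average, and starting fluorescence ratio not unusually high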;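 also: choline stimulus applied at its EC90 after an EC20 pre-addition; B-score computed on integrated fluorescence ratio after choline addition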
CHT activ conf: CHT activators, confirmation, cell-based, membrane potential dye, duplicate; shares compounds with CHT PAM; CHT-expressing cells, membrane potential dye fluorescence (FDSS); % of choline EC20–EC90 response window; HEK293 expressing CHT LV-AA mutant; choline added at its EC20; activation, % at 10 µM; 2,500 tested, 91% active;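 active = primary screen active, with duplicate mean activation above negative control mean plus 3 SD, cut at about 11% in these data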
HEK293 MP dye: membrane potential response in parental HEK293 cells, counter-screen for CHT activator project, cell-based, membrane potential dye; shares compounds with CHT PAM; membrane potential dye fluorescence (FDSS); measured after EC20 choline addition; ratio readout change at 10 µM, hits read low; 2,500 tested, 62% active;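 active = duplicate-averaged ratio beyond 3 SD from buffer wells, up or down, though filed actives are nearly all decreases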
Large screens that a line does not name were inactive (follow-up assays come after a bar, where shown). Hits are enriched below; roughly 4.9% of the tested compounds scored in any of these assays.

CCCn1c(N2CCN(C(=O)Nc3ccccc3)CC2)nc2ccccc21	none
O=C(c1cc([N+](=O)[O-])ccc1N1CCCCC1)N1CCc2ccccc21	none | CHT activ conf 35.3 | HEK293 MP dye inactive
CCOC(=O)CC1C(=O)NCCN1C(=O)c1cc2c(=O)n3cccc(C)c3nc2s1 (configuration not stated)	CHT PAM 6.76 (no result: Lipid droplet) | CHT activ conf 16.7 | HEK293 MP dye -37.1
Nc1nc2ccccc2n1/N=C/c1cccnc1	none (no result: Lipid droplet, PHOSPHO1 inh)
O=C(CN1C(=O)CCC1=O)Nc1nc(-c2nc3ccccc3s2)cs1	none | CHT activ conf 18 | HEK293 MP dye inactive
Cc1ccc(-c2nc3ncccn3c2Nc2ccccc2C)o1	HSF1 activator 56.6 | CHT activ conf 40.2 | HEK293 MP dye -43.2
O=C(Nc1cccn(Cc2c(Cl)cccc2Cl)c1=O)c1ccc(Cl)cc1Cl	none (no result: Lipid droplet)
COc1ccc(NS(=O)(=O)c2cc(NC(=O)CCNC(C)=O)ccc2N2CCOCC2)cc1	none (no result: Lipid droplet, PHOSPHO1 inh)
CCNC(=O)C(=O)Nc1cc2c3c(c1)CCN3C(=O)CC2	none
Nc1nc(-c2ccco2)nn1C(=O)c1ccc(Cl)cc1	none (no result: Lipid droplet)
O=C(NN1CCOCC1)c1ccc(Cl)c(Cl)c1	none
Cc1ccc2nc(NC(=O)COC(=O)c3ccc(Br)o3)sc2c1	none (no result: Lipid droplet, HSF1 activator, HSF1 inh)
COc1ccc(CNC(=S)Nc2ccc3nc(N4CCN(C)CC4)cc(C)c3c2)cc1	CHT PAM 6.3 | CHT activ conf 32 | HEK293 MP dye -37
Cn1c(CNc2ccc(O)cc2)nc2ccccc21	none
CS(=O)(=O)c1ccc2nc(NC(=O)c3ccco3)sc2c1	none
Cc1cc(Cl)c2oc(C(=O)N3CCN(C(=O)c4ccco4)CC3)c(C)c2c1	none
Cc1cccc(-c2cc3nc(C)cc(NCCCn4ccnc4)n3n2)c1	CHT PAM 9.6 | CHT activ conf 51.3 | HEK293 MP dye -58.6
Cc1cccc(OS(=O)(=O)NC(=O)OCC2CCCN3CCCCC23)c1 (configuration not stated)	none
O=C(Cc1c[nH]c2ccccc12)Nc1nccs1	none (no result: Lipid droplet)
CCc1ccc(NC(=O)CSc2nc3ccccc3c(=O)n2CCCN2CCC(C)CC2)cc1	none | CHT activ conf 17 | HEK293 MP dye inactive
O=C(NCC(=O)N1CCc2ccccc2C1)c1ccc(Cl)cc1Cl	none
COc1ccc(-c2nc3c(-c4ccc(Cl)cc4)cnn3cc2C)cc1F	none
Cc1ccc(C(=O)Nc2cccc3ccccc23)cc1	none
NC(=O)CN1CCN(CCN2C(=O)c3cccc4cccc(c34)C2=O)CC1	none | CHT activ conf 43 | HEK293 MP dye -33
O=C(Nc1ccccc1Br)c1cccc2ccccc12	none (no result: Lipid droplet, PHOSPHO1 inh)
COc1ccc(-c2c(C(C)=O)c(C)nc3sc4c(=N)n(N)cnc4c23)cc1	CHT PAM 6.7 | CHT activ conf 41 | HEK293 MP dye -38
COc1ccc2cc(C(=O)C3CCCN(Cc4cccc(C)n4)C3)ccc2c1 (configuration not stated)	none
CCN1CCCC(NC(=O)c2cc([N+](=O)[O-])ccc2OC)C1 (configuration not stated)	CHT PAM 7.28 | CHT activ conf 35.5 | HEK293 MP dye -34.9
COc1ccccc1C(CNc1ncnc2sc(C)c(C)c12)N(C)C (configuration not stated)	none | CHT activ conf 54.0 | HEK293 MP dye -51.8
Cc1ccc(CSc2ncnc3c2cnn3-c2ccccc2)cc1	none
CCC(C)Sc1cc(-c2nc3ccc(C)cn3c2NCc2ccccc2)ccc1OC (configuration not stated)	CHT PAM 7.7 (no result: Lipid droplet, PHOSPHO1 inh) | CHT activ conf 22 | HEK293 MP dye -25
Cc1cc(C(=O)Nc2cccc(C(=O)O)c2)c(C)o1	none
CCS(=O)(=O)N1Cc2ccccc2CC1C(=O)NCc1cccc(OC)c1 (configuration not stated)	none
COC(=O)c1[nH]c2ccc(F)cc2c1NC(=O)Nc1ccc(OC)cc1	none (no result: Lipid droplet)
COc1ccc(C(=O)C2CCCN(C(=O)c3csc(C(C)=O)c3)C2)c(C)c1 (configuration not stated)	none
COc1ccc(C(c2nnnn2CC2CCCO2)N2CCC(C(N)=O)CC2)cc1 (configuration not stated)	none | CHT activ conf inactive | HEK293 MP dye inactive
CCn1c(=O)c2c(nc(SCC(=O)Nc3ccccc3)n2C)n(C)c1=O	none
CN(C)CCCNc1c2c(nc3ccccc13)CCC2	none | CHT activ conf 62 | HEK293 MP dye -66
CCCN(c1ccc(OCC)cc1)c1ncnc2nc[nH]c12	none
CC(Sc1n[nH]c(N)n1)c1nc2scc(-c3cccs3)c2c(=O)[nH]1 (configuration not stated)	none
O=C(COc1ccc([N+](=O)[O-])cc1)NNC(=O)Nc1cccc(F)c1	none
Cc1ccc(C(=O)C(C)OC(=O)CNC(=O)c2ccc(Br)o2)cc1 (configuration not stated)	none (no result: Lipid droplet, PHOSPHO1 inh)
CCOC(=O)CSc1nc2sc3c(c2c(=O)n1C1CCCCC1)CCN(C)C3	CHT PAM 8.1 | CHT activ conf 27 | HEK293 MP dye -29
Nc1c2c(nn1-c1ccc(F)cc1)CSC2	none
COc1ccc(C(CNC(=O)c2cccc(NS(=O)(=O)c3ccccc3)c2)N(C)C)cc1 (configuration not stated)	none
CN1CCN(c2ccc([N+](=O)[O-])cc2NC(=O)c2cccs2)CC1	CHT PAM 6.6 | CHT activ conf 52 | HEK293 MP dye -82
Cn1c(=O)c2c(ncn2CCCC(=N)N2CCOCC2)n(C)c1=O	CHT PAM 10.5 (no result: Lipid droplet) | CHT activ conf 78.3 | HEK293 MP dye -72.4
CC(C)=CCCC(C)CN1CCC(n2nccc2NC(=O)c2ccc3c(c2)OCO3)CC1 (configuration not stated)	none
Cc1cc(N2CCN(C)CC2)nc2ccc(NC(=O)c3ccc(Br)o3)cc12	none | CHT activ conf 44 | HEK293 MP dye -30
COC/C=C/C1=CC2=CC(=O)C(C)(OC(=O)c3cnc4ccccc4n3)C(=O)C2=CN1Cc1ccco1 (configuration not stated)	none (no result: Lipid droplet, PHOSPHO1 inh)
